The source made the active and inactive calls. No cut-off for these calls is given here.
Assays:
[1] = biological target: Sigma non-opioid intracellular receptor 1 (Cavia porcellus, UniProt Q60492); experiment: Displacement of [3H]-(+)-pentazocine from sigma1 receptor in guinea pig brain membrane incubated for 150 mins by liquid scintillation counting method; assay type: cell membranes
Outline: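 Guinea pig brain membranes (500 µg protein) in 50 mM Tris-HCl pH 7.4 with 3 nM [3H]-(+)-pentazocine. […] Incubated 150 min at 37 °C, then filtered on PEI-soaked GF/B filters and counted by scintillation. Ki obtained by EBDA/LIGAND; three determinations.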

[2] = Displacement of [3H]-DTG from Sigma 2 receptor in guinea pig brain membrane incubated for 120 mins in presence of sigma1 blocker (+)-SKF-10047 by liquid scintillation counting method; assay type: cell membranes, Cavia porcellus
Cavia porcellus = species: Cavia porcellus; experiment: Selectivity ratio of Ki for displacement of [3H]-DTG from sigma2 receptor in guinea pig brain membrane to Ki for displacement of [3H]-(+)-pentazocine from sigma1 receptor in guinea pig brain membrane; assay type: cell membranes
[3] = Cytotoxicity against Sprague-Dawley rat Cerebral cortex neuron assessed as cell viability at 0.1 uM incubated for 24 hrs by MTT assay relative to control; assay type: tissue-based; settings: cerebral cortex neurons, read-out: Activity
Outline: (§1)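 Primary fetal rat cortical neurons, matured 8 days, treated 24 h at 37 °C with compound (0.1–100 µM; 0.5% DMSO or water vehicle). MTT 0.7 mg/ml was then added for 30 min at 37 °C, and formazan was extracted with isopropanol/formic acid (95:5) and read at 560 nm. Untreated control was set as 100% viability. Four independent experiments.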

[4] = Cytotoxicity against Sprague-Dawley rat Cerebral cortex neuron assessed as cell viability at 1 uM incubated for 24 hrs by MTT assay relative to control; assay type: tissue-based; settings: cerebral cortex neurons, read-out: Activity; outline: as §1
[5] = Cytotoxicity against Sprague-Dawley rat Cerebral cortex neuron assessed as cell viability at 10 uM incubated for 24 hrs by MTT assay relative to control; assay type: tissue-based; settings: cerebral cortex neurons, read-out: Activity; outline: as §1
[6] = Cytotoxicity against Sprague-Dawley rat Cerebral cortex neuron assessed as cell viability at 25 uM incubated for 24 hrs by MTT assay relative to control; assay type: tissue-based; settings: cerebral cortex neurons, read-out: Activity; outline: as §1
[7] = Cytotoxicity against rat Sprague-Dawley Cerebral cortex neuron assessed as cell viability at 50 uM incubated for 24 hrs by MTT assay relative to control; assay type: tissue-based; settings: cerebral cortex neurons, read-out: Activity; outline: as §1
[8] = Cytotoxicity against Sprague-Dawley rat Cerebral cortex neuron assessed as cell viability at 100 uM incubated for 24 hrs by MTT assay relative to control; assay type: tissue-based; settings: cerebral cortex neurons, read-out: Activity; outline: as §1
[9] = Cytotoxicity against Sprague-Dawley rat Cerebral cortex neuron assessed as LDH activity at 0.1 uM incubated for 24 hrs by LDH assay (reference value: […]); assay type: tissue-based
Outline: (§2)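 Primary fetal rat cortical neurons, matured 8 days on poly-D-lysine, exposed 24 h at 37 °C to compound (0.1–100 µM; DMSO 0.5% or water vehicle). LDH released into 100 µl culture medium was measured by kit as the rate of NAD+ reduction (absorbance increase at 490 nm). Positive control was mitomycin C. Four independent experiments.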

[10] = Cytotoxicity against Sprague-Dawley rat Cerebral cortex neuron assessed as LDH activity at 1 uM incubated for 24 hrs by LDH assay (reference value: […]); assay type: tissue-based; outline: as §2
[11] = Cytotoxicity against Sprague-Dawley rat Cerebral cortex neuron assessed as LDH activity at 10 uM incubated for 24 hrs by LDH assay; assay type: tissue-based; outline: as §2
[12] = Cytotoxicity against Sprague-Dawley rat Cerebral cortex neuron assessed as LDH activity at 25 uM incubated for 24 hrs by LDH assay (reference value: […]); assay type: tissue-based; outline: as §2
[13] = Cytotoxicity against Sprague-Dawley rat Cerebral cortex neuron assessed as LDH activity at 50 uM incubated for 24 hrs by LDH assay (reference value: […]); assay type: tissue-based; outline: as §2
[14] = Cytotoxicity against Sprague-Dawley rat Cerebral cortex neuron assessed as LDH activity at 100 uM incubated for 24 hrs by LDH assay (reference value: […]); assay type: tissue-based; outline: as §2
[15] = Antioxidant activity in Sprague-Dawley rat Cerebral cortex neuron assessed as total antioxidant capacity by measuring trolox equivalents at 0.1 uM after 24 hrs; assay type: functional
Outline: (§3)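 Primary cerebral cortex neurons from rat fetuses, grown on poly-D-lysine in neurobasal medium with fetal calf serum (5% CO2, 37 °C), tested after 8 days in culture. Compounds in DMSO (0.5%) or sterile water were added and incubated 24 h at 37 °C. Cells were washed in ice-cold PBS and homogenized in 0.9% saline. Intracellular TAC (Trolox equiv.) and TOS (H2O2 equiv.) were read by kit. Ascorbic acid 10 µM (TAC) and H2O2 25 µM (TOS) served as positive controls. Four independent experiments.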

[16] = Antioxidant activity in Sprague-Dawley rat Cerebral cortex neuron assessed as total antioxidant capacity by measuring trolox equivalents at 1 uM after 24 hrs; assay type: functional; outline: as §3
[17] = Antioxidant activity in Sprague-Dawley rat Cerebral cortex neuron assessed as total antioxidant capacity by measuring trolox equivalents at 10 uM after 24 hrs; assay type: functional; outline: as §3
[18] = Antioxidant activity in Sprague-Dawley rat Cerebral cortex neuron assessed as total antioxidant capacity by measuring trolox equivalents at 25 uM after 24 hrs; assay type: functional; outline: as §3
[19] = Antioxidant activity in Sprague-Dawley rat Cerebral cortex neuron assessed as total antioxidant capacity by measuring trolox equivalents at 50 uM after 24 hrs; assay type: functional; outline: as §3
[20] = Antioxidant activity in Sprague-Dawley rat Cerebral cortex neuron assessed as total antioxidant capacity by measuring trolox equivalents at 100 uM after 24 hrs; assay type: functional; outline: as §3
[21] = Antioxidant activity in Sprague-Dawley rat Cerebral cortex neuron assessed as total oxidative stress level by measuring H2O2 equivalents at 0.1 uM after 24 hrs (reference value: 2.3 +/- 0.3 umol/L); assay type: functional; outline: as §3
[22] = Antioxidant activity in Sprague-Dawley rat Cerebral cortex neuron assessed as total oxidative stress level by measuring H2O2 equivalents at 1 uM after 24 hrs (reference value: 2.3 +/- 0.3 umol/L); assay type: functional; outline: as §3
[23] = Antioxidant activity in Sprague-Dawley rat Cerebral cortex neuron assessed as total oxidative stress level by measuring H2O2 equivalents at 10 uM after 24 hrs (reference value: 2.3 +/- 0.3 umol/L); assay type: functional; outline: as §3
[24] = Antioxidant activity in Sprague-Dawley rat Cerebral cortex neuron assessed as total oxidative stress level by measuring H2O2 equivalents at 25 uM after 24 hrs (reference value: 2.3 +/- 0.3 umol/L); assay type: functional; outline: as §3
[25] = Antioxidant activity in Sprague-Dawley rat Cerebral cortex neuron assessed as total oxidative stress level by measuring H2O2 equivalents at 50 uM after 24 hrs (reference value: 2.3 +/- 0.3 umol/L); assay type: functional; outline: as §3
[26] = Antioxidant activity in Sprague-Dawley rat Cerebral cortex neuron assessed as total oxidative stress level by measuring H2O2 equivalents at 100 uM after 24 hrs (reference value: 2.3 +/- 0.3 umol/L); assay type: functional; outline: as §3
Mus musculus [27] = experiment: In vivo agonist activity at sigma 1 receptor in Swiss […] mouse assessed as modulation of morphine-induced analgesic effect by measuring tail flick latency at 1 mg/kg, ip measured after 90 mins by radiant heat tail-flick method; assay type: functional, organism-based
Mus musculus [28] = experiment: In vivo agonist activity at sigma 1 receptor in Swiss […] mouse assessed as modulation of morphine-induced analgesic effect by measuring tail flick latency at 1 mg/kg, ip preincubated for 45 mins followed by morphine treatment after 90 mins by radiant heat tail-flick method; assay type: functional, organism-based; settings: time 135.0 min

Sequence of Sigma non-opioid intracellular receptor 1 (Q60492 whole entry): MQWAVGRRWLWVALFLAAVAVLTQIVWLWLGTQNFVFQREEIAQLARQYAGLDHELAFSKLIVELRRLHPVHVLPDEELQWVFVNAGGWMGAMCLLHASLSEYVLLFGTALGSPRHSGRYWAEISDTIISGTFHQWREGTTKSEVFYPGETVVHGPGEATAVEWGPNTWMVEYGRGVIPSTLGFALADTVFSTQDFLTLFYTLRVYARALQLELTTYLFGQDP

| Compound | viability at 24 h, 0.1 µM [3] | viability at 24 h, 1 µM [4] | viability at 24 h, 10 µM [5] | viability at 24 h, 25 µM [6] | viability at 24 h, 50 µM [7] | viability at 24 h, 100 µM [8] | Activity [9] | Activity [10] | Activity [11] | Activity [12] | Activity [13] | Activity [14] | TAC [15] | TAC [16] | TAC [17] | TAC [18] | TAC [19] | TAC [20] | Activity [21] | Activity [22] | also measured |
| --- | --- | --- | --- | --- | --- | --- | --- | --- | --- | --- | --- | --- | --- | --- | --- | --- | --- | --- | --- | --- | --- |
| O=C(CCCC[C@@H]1CCSS1)N1CCN(Cc2ccccc2)CC1 | 98.5% | 98.7% | 96.5% | 96.6% | 95.7% | 95.8% | 0.3 mU/ml | 0.32 mU/ml | 0.32 mU/ml | 0.3 mU/ml | 0.3 mU/ml | 0.32 mU/ml | 10.2 mmol/L | 10.5 mmol/L | 10.8 mmol/L | 13 mmol/L | 12.8 mmol/L | 11.2 mmol/L | 0.5 µmol/L | 0.5 µmol/L | Ki [1]: 6.1 nM; Ki [2]: 1240 nM; Ratio Ki (Cavia porcellus): 204; Activity [23]: 0.4 µmol/L; Activity [24]: 0.4 µmol/L; Activity [25]: 0.4 µmol/L; Activity [26]: 0.5 µmol/L |
| O=C1O[C@H]([C@@H](O)CO)C(O)=C1O [ASCORBIC ACID] | – | – | – | – | – | – | – | – | – | – | – | – | – | – | 26.9 mmol/L | – | – | – | – | – | – |
| O=C(CCCC[C@@H]1CCSS1)OC1CCN(Cc2ccccc2)CC1 | 100% | 98.7% | 96.4% | 96.6% | 97.4% | 96.2% | 0.3 mU/ml | 0.28 mU/ml | 0.3 mU/ml | 0.32 mU/ml | 0.34 mU/ml | 0.32 mU/ml | 10.9 mmol/L | 10.7 mmol/L | 10.9 mmol/L | 11.3 mmol/L | 10.9 mmol/L | 11 mmol/L | 0.4 µmol/L | 0.4 µmol/L | Ki [1]: 17.7 nM; Ki [2]: 1870 nM; Ratio Ki (Cavia porcellus): 106; Activity (Mus musculus [27]): inactive; Activity (Mus musculus [28]): Active; Activity [23]: 0.4 µmol/L; Activity [24]: 0.5 µmol/L; Activity [25]: 0.5 µmol/L; Activity [26]: 0.5 µmol/L |
| O=C(O)CCCC[C@@H]1CCSS1 [THIOCTIC ACID] | 98.6% | 97.9% | 98.1% | 97.2% | 96.4% | 95.9% | 0.27 mU/ml | 0.28 mU/ml | 0.28 mU/ml | 0.27 mU/ml | 0.29 mU/ml | 0.29 mU/ml | 10.7 mmol/L | 10.5 mmol/L | 10.9 mmol/L | 11.2 mmol/L | 12.1 mmol/L | 13.5 mmol/L | 0.4 µmol/L | 0.5 µmol/L | Activity [23]: 0.4 µmol/L; Activity [24]: 0.4 µmol/L; Activity [25]: 0.5 µmol/L; Activity [26]: 0.5 µmol/L |
| CO[C@@]12[C@H](COC(N)=O)C3=C(C(=O)C(C)=C(N)C3=O)N1C[C@@H]1N[C@@H]12 [MITOMYCIN] | – | – | 46.1% | – | – | – | – | – | 2.23 mU/ml | – | – | – | – | – | – | – | – | – | – | – | – |

Reference: ChEMBL document CHEMBL4715728, “New bifunctional antioxidant/σ1 agonist ligands: Preliminary chemico-physical and biological evaluation” (Bioorg Med Chem, 2016)
